This note sets out measurements from ChEMBL document CHEMBL1759837, “Studies on chemical modification and biology of a natural product, gambogic acid (III): determination of the essential pharmacophore for biological activity” (Eur J Med Chem, 2011).

Data set [1] concerns HepG2. Put plainly: Antiproliferative activity against human HepG2 cells after 24 hrs by MTT assay. The following applies: HepG2, 24 h. Type of data set: functional, cell-based. In outline: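 Tetrazolium MTT viability test; cells exposed to compound 24 h, absorbance read at 570 nm. Survival ratio = A treated / A control × 100%; IC50 is the concentration giving 50% loss of viability. Eight concentrations in two-fold dilutions, triplicate wells, mean of two separate experiments. Compounds dissolved in DMSO (0.01 mol/L stock); control wells received medium only.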
(Tetrazolium dyes change colour on reduction, which living cells bring about.)

In data set [2] the test system is BGC-823. Put plainly: Antiproliferative activity against human BGC823 cells after 24 hrs by MTT assay. In kind it is functional, cell-based. The following applies: BGC-823, 24 h. The method, boiled down: (§1)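 Cells grown at 37 °C in humidified 5% CO2 with benzylpenicillin and streptomycin. Compounds came from 0.01 mol/L DMSO stocks and were tested at eight two-fold dilutions in triplicate, with medium-only controls, for 24 h. MTT absorbance was read at 570 nm. Survival = A_treatment/A_control × 100. IC50 is the concentration giving 50% viability inhibition, as the mean of two separate experiments.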

Data set [3] deals with MCF7. Put plainly: Antiproliferative activity against human MCF7 cells after 24 hrs by MTT assay. In kind it is functional, cell-based. Conditions: MCF7, 24 h. In outline:
as §1

Data set [4] concerns SMMC-7721. Put plainly: Antiproliferative activity against human SMMC7721 cells after 24 hrs by MTT assay. In kind it is functional, cell-based. The following applies: SMMC-7721, 24 h. In outline: as §1
Data set [5] concerns Heps hepatoma (Mus musculus). The experiment in a line: Antitumor activity against murine Heps hepatoma cells transplanted in Kunming mouse assessed as tumor growth inhibition at 20 mg/kg, iv administered 24 hrs after tumor implantation one dose per two day for total of four treatment measured after 24 hrs last postdose relative to control.
Data set [6] relates to Mus musculus. Put plainly: Toxicity in Kunming mouse xenografted with human HepG2 cells assessed as change in body weight at 20 mg/kg, iv administered 24 hrs after tumor implantation one dose per two day for total of four treatment measured after 24 hrs last postdose (reference value: 20.90 +/- 1.29 g). The following applies: in vivo.

For the compound `CC(C)=CCC12OC(C)(C)C3CC(C=C4C(=O)c5cccc(O)c5OC431)C2=O` (stereo not given), the half-maximal inhibitory concentration (IC50) in data set [1] was determined as 14.3 µM; in data set [2] it was 19.3 µM; in data set [3], 19.4 µM; in data set [4], 11.7 µM.

For `CC(C)=CCC12OC(C)(C)C3CC(C=C4C(=O)c5ccc(O)cc5OC431)C2=O` (stereo not given), the half-inhibitory concentration (IC50) in data set [1] is 23.4 µM; in data set [2], 17.6 µM; in data set [3] it was 12.4 µM; in data set [4], 12.3 µM.

On to `CC(C)=CCC[C@]1(C)C=Cc2c(O)c3c(c(CC=C(C)C)c2O1)O[C@]12C(=C[C@@H]4C[C@H]1C(C)(C)O[C@@]2(C/C=C(/C)C(=O)O)C4=O)C3=O` [GAMBOGIC ACID], for which the inhibition in vivo at 20 mg/kg in data set [5] stood at 45.3%. Besides, the IC50 in data set [2] turned out to be 2.35 µM; in data set [3] it was 2.19 µM; in data set [4] it was 3.2 µM. The Activity in data set [6] came to 27.6 g.

On to `CC(C)=CCC12OC(C)(C)C3CC(C=C4C(=O)CC(C)OC431)C2=O` (stereo not given), for which the concentration for half-maximal inhibition (IC50) stood at 95 µM in data set [1], 81.1 µM in data set [2], 68.3 µM in data set [3] and 147 µM in data set [4].

Take `CC(C)=CCC12OC(C)(C)C3CC(C=C4C(=O)c5ccccc5OC431)C2=O` (stereo not given): the 50% inhibitory concentration (IC50) was 6.77 µM in data set [1], 20.3 µM in data set [2], 13.9 µM in data set [3] and 10.5 µM in data set [4].

In the case of `CC(C)=CCC12OC(C)(C)C3CC(C=C4C(=O)c5cc(O)ccc5OC431)C2=O` (stereo not given), the IC50 in data set [1] came out at 12.3 µM; in data set [2], 32.5 µM; in data set [3], 20.6 µM; in data set [4], 20 µM.

What is called IC50 is the midpoint of a concentration-inhibition curve. Read a low IC50 as greater potency. In general, inhibition in vivo refers to the relative decrease from the control value, in per cent.
